Here are results for ten compounds from paper PMC5909815 (Nature chemical biology, 2017).

pIC50: −log10 of the molar value.

Series [1] relates to H1155 cells. Put plainly: cell viability, combination of inhibitors with paclitaxel. It counts as cell-based.
The test system of series [2] is multiple cell lines (H650, H1155, H23). Put plainly: relative cell counts after treatment with selective inhibitors. It counts as cell-based. As to conditions: 72 h. In short, it runs like this: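 Cells were treated 72 h with test inhibitors at 1.5 μM (20 μM for FMK and SL0101), diluted from 10 mM DMSO stocks in complete RPMI. Viable cells were counted in triplicate by trypan blue exclusion on a hemocytometer. Data are biological triplicates each in technical triplicate, reported as median ± SD relative counts.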

The next series addresses EML4-ALK (Homo sapiens, UniProt Q9HC35+Q9UM73). Put plainly: c-ceritinib pulldown. In kind it is binding. As to conditions: immobilized compound, cell lysate.
The target of another series is ALK (Homo sapiens, UniProt Q9UM73). The series is described as follows: in vitro kinase assay. It counts as biochemical. The gist of the method:
(§1)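 Biochemical kinase IC50s were determined by two contract providers. One used a 10-dose 3-fold serial dilution from 20 μM and the other a 9-dose 3-fold dilution from 20 μM, each in technical duplicate. Reported values are the mean of the combined datasets.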

In another series the test system is NSCLC cells. The series is described as follows: cell cycle analysis by flow cytometry. In kind it is cell-based. In short, it runs like this:
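Cell cycle: after incubation, cells were harvested, fixed in 70% cold ethanol and held at −20°C. They were then washed in PBS and stained with 1 μg/mL DAPI in 0.1% Triton X-100/PBS. DNA content was measured by flow cytometry and cell-cycle phases were modelled from the histograms.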

Series [3] relates to AKT phosphorylation in H23 cells. The series is described as follows: Western blot, AKT phosphorylation. In kind it is cell-based. Conditions: 3 h. The gist of the method:
(§2)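 H23 cells were treated for 3 h with test compounds: FMK at 20 μM, OSI-906 and PF-573228 at 1.5 μM. Target phosphorylation and downstream signals were read by western blot with HRP-conjugated secondary antibodies; n = 3.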

Series [4] deals with phosphorylation of RPS6 at S235/236. The series is described as follows: Immunoblot, RPS6 phosphorylation. In kind it is cell-based. A general note: Immunoblotting shows a protein as a band on a membrane.
Series [5] relates to ERK phosphorylation in H23 cells. The series is described as follows: Western blot, ERK phosphorylation. In kind it is cell-based. Conditions: 3 h. In short, it runs like this: as §2
Series [6] deals with RSK1/2 S380/S386 autophosphorylation in H23 cells. Put plainly: Western blot, RSK1/2 autophosphorylation. It counts as cell-based. Conditions: 3 h. In short, it runs like this:
as §2

In series [7] the test system is PDX tumor models with high pFAK1 staining (PDX1, PDX2, PDX3). The series is described as follows: ex vivo soft-agar 3D clonogenic assay, combination with paclitaxel. It counts as cell-based. Conditions: particularly at low drug concentrations.
Series [8] relates to H1155 cells. Put plainly: apoptosis by cleaved caspase 3/7 and PARP1. In kind it is cell-based. As to conditions: for apoptosis, single drug: single drug treatment.
For series [9] the following is noted: patient plasma; cited from earlier work.
The next series addresses FER (Homo sapiens, UniProt P16591). Put plainly: in vitro kinase assay. In kind it is biochemical.
The subject of series [10] is H460 cells. Put plainly: clonogenic assay, combination with paclitaxel. In kind it is cell-based. As to conditions: 7 days.
The target in the next series is mTOR (Homo sapiens, UniProt P42345). The series is described as follows: in vitro kinase assay. Conditions: at 1.5 μM. It counts as biochemical.
The test system of series [11] is H460 cells. Put plainly: cell viability, combination with paclitaxel. In kind it is cell-based.
Series [12] concerns ALK-negative NSCLC cell lines (most sensitive cells). The series is described as follows: CellTiter-Glo cell viability, dose-response curves. In kind it is cell-based.
The test system of another series is ERK1/2. The series is described as follows: in vitro kinase assay. In kind it is biochemical. As to conditions: at 1.5 μM.
The test system of series [13] is phosphorylation of YB1 at S102. The series is described as follows: Immunoblot, YB1 phosphorylation. In kind it is cell-based. Conditions: 3 h treatment. In short, it runs like this:
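YB1 phosphorylation was read by immunoblot after 3 h treatment: FMK 20 μM, OSI-906 1.5 μM, PF-573228 1.5 μM. Lysis was in NP40/Tris pH 7.5/glycerol/MgCl₂/NaCl buffer with phosphatase and protease inhibitors. Detection used HRP-conjugated anti-rabbit or anti-mouse secondaries.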

A further series relates to H650 and H1155 cells. The series is described as follows: cell viability, combination with paclitaxel. It counts as cell-based. Conditions: 72 h. In short, it runs like this:
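Cells were plated at 1000 cells/well in 384-well format and dosed 24 h later with test compound alone or with the partner agent, each diluted in culture medium. After 72 h, viability was read by CellTiter-Glo luminescence (n = 3). Dose-response curves were fitted, and combination effects were scored by the Bliss model or by the Chou-Talalay combination index.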

Series [14] concerns NSCLC cell lines (KRAS-mutant H650, H1155 and H23 cells). The series is described as follows: phenotypic drug screen, cell viability. In kind it is cell-based. As to conditions: 72 h, 2.5 μM; ALK-negative lines. The gist of the method: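 Phenotypic screen: 240 compounds were tested across 20 NSCLC cell lines, seeded 1000 cells/well in 384-well plates and treated 24 h later. Compounds were diluted from 10 mM DMSO stocks in complete RPMI to final 0.5 μM and 2.5 μM for 72 h in biological duplicate. Viability was read by CellTiter-Glo luminescence and profiles were grouped by unsupervised hierarchical clustering.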

The target in the next series is AMPKα1 (Homo sapiens, UniProt Q13131). The series is described as follows: in vitro kinase assay. It counts as biochemical. In short, it runs like this: as §1
The subject of series [15] is autophosphorylation of FAK1 in H23 cells. Put plainly: Western blot, FAK1 autophosphorylation. It counts as cell-based. Conditions: 3 h. In short, it runs like this: as §2
In series [16] the target is RSK1/2 C-terminal kinase domain (CTKD). The series is described as follows: cross-competition pulldown with NTKD or CTKD inhibitors. In kind it is binding. As to conditions: H650 lysate ± 20 μM BI-D1870 or FMK.
The subject of series [17] is NRAS-mutant H1299 LCLC cells. The series is described as follows: cell viability, combination with paclitaxel. It counts as cell-based.
Another series relates to FAK1 and RSK1/2. The series is described as follows: c-ceritinib pulldown competition with free ceritinib. Conditions: 20 μM unmodified ceritinib, H650 cell lysate. It counts as binding.

As a reminder, the pIC50 is the IC50 on a negative log10 scale, so that one unit is a factor of ten. As usually defined, the viability is the share of living cells, or the viability signal relative to a control.

Sequence of ALK (Q9UM73 19-1620): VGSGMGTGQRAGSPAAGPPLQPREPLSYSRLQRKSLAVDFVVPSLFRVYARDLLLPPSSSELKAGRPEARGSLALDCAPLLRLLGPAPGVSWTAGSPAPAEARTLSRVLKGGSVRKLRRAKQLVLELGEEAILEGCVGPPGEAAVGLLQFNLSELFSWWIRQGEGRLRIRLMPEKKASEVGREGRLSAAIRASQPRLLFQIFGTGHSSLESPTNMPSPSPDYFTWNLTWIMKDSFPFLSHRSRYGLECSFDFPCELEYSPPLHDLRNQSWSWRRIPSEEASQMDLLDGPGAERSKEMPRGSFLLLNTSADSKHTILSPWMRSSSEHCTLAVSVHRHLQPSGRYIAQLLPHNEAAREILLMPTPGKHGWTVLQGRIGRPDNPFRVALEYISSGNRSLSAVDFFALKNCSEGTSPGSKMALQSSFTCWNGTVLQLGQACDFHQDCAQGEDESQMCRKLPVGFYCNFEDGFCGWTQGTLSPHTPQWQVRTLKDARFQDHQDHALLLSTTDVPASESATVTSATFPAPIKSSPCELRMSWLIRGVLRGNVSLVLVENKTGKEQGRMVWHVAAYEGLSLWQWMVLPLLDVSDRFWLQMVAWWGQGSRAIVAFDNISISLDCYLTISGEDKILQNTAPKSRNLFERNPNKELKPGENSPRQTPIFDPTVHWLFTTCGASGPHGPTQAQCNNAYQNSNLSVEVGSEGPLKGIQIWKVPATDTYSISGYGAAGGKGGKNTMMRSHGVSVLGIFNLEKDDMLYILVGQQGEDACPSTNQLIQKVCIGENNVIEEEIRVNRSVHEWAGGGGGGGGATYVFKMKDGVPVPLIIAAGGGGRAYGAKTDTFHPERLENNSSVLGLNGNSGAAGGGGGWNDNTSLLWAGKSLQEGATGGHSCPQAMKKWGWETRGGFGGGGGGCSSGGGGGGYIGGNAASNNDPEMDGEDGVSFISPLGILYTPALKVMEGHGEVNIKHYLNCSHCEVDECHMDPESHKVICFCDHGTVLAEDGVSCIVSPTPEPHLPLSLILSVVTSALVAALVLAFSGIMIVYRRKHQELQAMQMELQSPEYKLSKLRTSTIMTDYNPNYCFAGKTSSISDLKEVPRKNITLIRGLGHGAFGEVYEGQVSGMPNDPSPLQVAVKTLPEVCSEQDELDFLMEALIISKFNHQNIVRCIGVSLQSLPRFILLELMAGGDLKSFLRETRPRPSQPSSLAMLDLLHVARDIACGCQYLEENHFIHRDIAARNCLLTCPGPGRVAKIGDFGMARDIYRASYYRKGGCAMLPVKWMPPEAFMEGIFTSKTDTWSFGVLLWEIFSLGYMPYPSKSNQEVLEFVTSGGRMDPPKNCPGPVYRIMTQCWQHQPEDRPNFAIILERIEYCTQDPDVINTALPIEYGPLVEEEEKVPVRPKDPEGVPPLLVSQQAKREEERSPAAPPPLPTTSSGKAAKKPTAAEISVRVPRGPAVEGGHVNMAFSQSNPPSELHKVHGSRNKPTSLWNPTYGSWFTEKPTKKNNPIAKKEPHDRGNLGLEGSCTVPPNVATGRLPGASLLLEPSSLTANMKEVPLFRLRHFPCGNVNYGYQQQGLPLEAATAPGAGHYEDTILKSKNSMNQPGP
Sequence of AMPKα1 (Q13131 whole entry): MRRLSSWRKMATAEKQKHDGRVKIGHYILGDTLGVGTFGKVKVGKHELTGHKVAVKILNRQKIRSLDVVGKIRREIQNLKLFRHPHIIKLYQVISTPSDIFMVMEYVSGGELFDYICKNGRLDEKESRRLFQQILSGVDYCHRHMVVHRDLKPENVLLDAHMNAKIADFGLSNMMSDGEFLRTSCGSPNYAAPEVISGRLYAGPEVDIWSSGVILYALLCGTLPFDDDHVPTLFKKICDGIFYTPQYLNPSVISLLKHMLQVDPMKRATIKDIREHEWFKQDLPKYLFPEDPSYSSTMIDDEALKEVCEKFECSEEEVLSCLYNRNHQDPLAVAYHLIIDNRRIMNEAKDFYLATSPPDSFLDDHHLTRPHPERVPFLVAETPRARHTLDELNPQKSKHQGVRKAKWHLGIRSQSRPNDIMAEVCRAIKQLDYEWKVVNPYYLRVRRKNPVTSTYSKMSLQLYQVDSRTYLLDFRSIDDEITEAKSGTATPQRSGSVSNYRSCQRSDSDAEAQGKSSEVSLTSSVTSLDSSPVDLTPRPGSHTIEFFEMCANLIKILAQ
Sequence of AMPKα1 (Q9Y478 whole entry partner): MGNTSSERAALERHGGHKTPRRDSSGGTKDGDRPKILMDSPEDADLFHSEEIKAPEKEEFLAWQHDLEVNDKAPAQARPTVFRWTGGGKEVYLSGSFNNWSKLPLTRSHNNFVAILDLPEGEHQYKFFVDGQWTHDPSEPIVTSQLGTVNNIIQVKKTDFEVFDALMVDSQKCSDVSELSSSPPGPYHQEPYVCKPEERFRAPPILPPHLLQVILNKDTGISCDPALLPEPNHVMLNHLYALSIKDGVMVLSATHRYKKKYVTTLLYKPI
Sequence of AMPKα1 (P54619 whole entry partner): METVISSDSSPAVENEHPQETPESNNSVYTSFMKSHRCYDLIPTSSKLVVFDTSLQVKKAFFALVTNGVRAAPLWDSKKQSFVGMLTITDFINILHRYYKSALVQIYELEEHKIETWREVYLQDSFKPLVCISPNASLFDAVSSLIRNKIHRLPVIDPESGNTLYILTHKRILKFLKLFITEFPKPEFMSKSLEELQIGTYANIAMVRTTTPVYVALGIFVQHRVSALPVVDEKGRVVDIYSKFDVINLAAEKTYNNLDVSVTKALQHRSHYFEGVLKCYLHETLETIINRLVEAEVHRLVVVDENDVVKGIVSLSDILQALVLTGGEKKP
Sequence of FER (P16591 whole entry): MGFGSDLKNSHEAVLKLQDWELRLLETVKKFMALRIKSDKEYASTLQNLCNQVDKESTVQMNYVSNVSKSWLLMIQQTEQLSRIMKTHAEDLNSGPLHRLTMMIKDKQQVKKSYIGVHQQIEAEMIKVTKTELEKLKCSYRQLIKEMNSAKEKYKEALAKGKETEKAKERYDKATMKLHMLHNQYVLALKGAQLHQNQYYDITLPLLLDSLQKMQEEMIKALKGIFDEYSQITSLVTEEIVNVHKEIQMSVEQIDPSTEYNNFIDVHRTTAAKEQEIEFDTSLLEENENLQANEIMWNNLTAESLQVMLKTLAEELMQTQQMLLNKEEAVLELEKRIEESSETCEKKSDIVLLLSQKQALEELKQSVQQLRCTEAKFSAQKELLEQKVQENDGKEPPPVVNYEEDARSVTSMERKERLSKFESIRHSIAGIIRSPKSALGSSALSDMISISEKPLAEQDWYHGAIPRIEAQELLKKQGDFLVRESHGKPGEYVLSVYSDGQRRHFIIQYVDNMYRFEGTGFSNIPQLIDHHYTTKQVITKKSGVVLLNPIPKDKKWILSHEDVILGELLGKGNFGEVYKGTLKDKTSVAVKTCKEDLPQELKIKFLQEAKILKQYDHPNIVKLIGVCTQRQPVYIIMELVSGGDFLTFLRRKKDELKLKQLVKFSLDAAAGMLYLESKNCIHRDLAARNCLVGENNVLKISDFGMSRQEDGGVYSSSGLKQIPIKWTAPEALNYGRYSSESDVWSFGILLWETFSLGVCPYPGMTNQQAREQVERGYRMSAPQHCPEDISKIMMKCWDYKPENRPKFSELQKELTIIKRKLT

On to `CNC(=O)c1ccccc1Nc1nc(Nc2ccc3c(c2OC)CCC[C@H](N2CCN(CCO)CC2)C3)ncc1Cl` [CEP-37440], for which, in the series with H1155 cells [1], the synergy with paclitaxel entry is “strongly synergized”.

Consider `Cc1ccc(-c2c(C(=O)CF)n(CCCO)c3ncnc(N)c23)cc1` [FMK], for which, in [2] (20 μM), the “effect on viability, single agent” value is “little effect”.

Regarding `C[C@]1(O)C[C@@H](c2nc(-c3ccc4ccc(-c5ccccc5)nc4c3)c3c(N)nccn32)C1` [OSI-906], in series [2] (1.5 μM), the “effect on viability, single agent” value is recorded as “little effect”.

On to `CS(=O)(=O)c1cccc(CNc2nc(Nc3ccc4c(c3)CCC(=O)N4)ncc2C(F)(F)F)c1` [PF-573228], for which the “effect on viability, single agent” value in [2] (1.5 μM) is reported as “little effect”.

Regarding `CC(=O)O[C@@H]1[C@@H](OC(C)=O)[C@@H](O)[C@H](Oc2c(-c3ccc(O)cc3)oc3cc(O)cc(O)c3c2=O)O[C@H]1C` [SL0101], the “effect on viability, single agent” value in series [2] (20 μM) is given as “little effect”.

Turning to `Cc1cc(Nc2ncc(Cl)c(Nc3ccccc3S(=O)(=O)C(C)C)n2)c(OC(C)C)cc1C1CCN(CCCN)CC1` [c-ceritinib], on EML4-ALK, the “binding of EML4-ALK” value is “ability to bind”. Also, the ALK inhibition result on ALK is reported as “Activity was confirmed”.

As to `Cc1cc(Nc2ncc(Cl)c(Nc3ccccc3S(=O)(=O)C(C)C)n2)c(OC(C)C)cc1C1CCNCC1` [ceritinib, 5-Chloro-N2-(2-isopropoxy-5-methyl-4-(piperidin-4-yl)phenyl)-N4-(2-(isopropylsulfonyl)phenyl)pyrimidine-2,4-diamine], in the series on NSCLC cells, the cell cycle effect entry is recorded as “G1 cell cycle arrest”. For the same compound, the “effect on AKT phosphorylation” value in [3] is listed as “reduced”. Further, the “effect on RPS6 S235/236 phosphorylation” value in [4] was “inhibited”. Moreover, the “effect on ERK phosphorylation” value in [5] is reported as “only minor effects”. For the same compound, the “effect on RSK1/2 S380/S386 autophosphorylation” value in [6] was “inhibited”. The “synergy (Bliss), 3D ex vivo culture” value in [7] is listed as “pronounced synergy”. In addition, the “apoptosis, combination” value in the series on H1155 cells [8] (ceritinib combined with paclitaxel) is recorded as “significant increase in apoptosis”. Besides, the “apoptosis, single drug” value with H1155 cells [8] was “no effect”. The clinical plasma concentrations in series [9] is 1.4 to 2.3 µM. Also, the pIC50 against FER was 8.30; in series [12] (72 h, read-out: IC50, inhibition of viability), 5.70 to 6.00; on AMPKα1, 5.60. Further, the “combination effect, clonogenic assay” value in the series with H460 cells [10] is given as “pronounced combination effects”. Further, the inhibition result against mTOR and with ERK1/2 was “not significantly inhibited” each time. Further, in the series with H460 cells [11], the “synergy, CI values” is listed as “highly synergistic”. Besides, in series [12] (read-out: Emax, viability), the viability at 4 µM turned out to be 0%. In addition, the “effect on YB1 S102 phosphorylation” value in [13] is “inhibited”. In addition, the “synergy, Bliss model of independence” value in the series on H650 and H1155 cells is “substantial synergy”. The “activity in viability screen” value in series [14] was “specific ALK-independent activity”. Moreover, in the series with H1155 cells [1], the synergy with paclitaxel entry is on record as “pronounced synergy”. Besides, the “effect on autophosphorylation of FAK1” value in series [15] is recorded as “reduced”. Besides, the kinase domain bound result in series [16] is given as “binds to the CTKD”. The response to combination entry in series [17] is given as “strong response”. In addition, the “competition from the affinity matrix” value with FAK1 and RSK1/2 is given as “competed away”.

`c1cc(-c2cnn3cc(-c4ccc(OCCN5CCCCC5)cc4)cnc23)ccn1` [compound C]: the synergy with paclitaxel entry in the series with H1155 cells [1] was “did not synergize”.

Regarding `CC(=O)O[C@H]1C(=O)[C@@]2(C)[C@H]([C@H](OC(=O)c3ccccc3)[C@]3(O)C[C@H](OC(=O)[C@H](O)[C@@H](NC(=O)c4ccccc4)c4ccccc4)C(C)=C1C3(C)C)[C@]1(OC(C)=O)CO[C@@H]1C[C@@H]2O` [paclitaxel], the “apoptosis, single drug” value in the series with H1155 cells [8] is reported as “no effect”.

As to `CN(C)C(=O)c1cc2cnc(Nc3ccc(N4CCNCC4)cn3)nc2n1C1CCCC1` [ribociclib], the synergy with paclitaxel entry in the series on H1155 cells [1] is recorded as “did not exhibit synergy”.
